Consider one compound from ChEMBL document CHEMBL5365494, “Bis-6-amidino-benzothiazole Derivative that Cures Experimental Stage 1 African Trypanosomiasis with a Single Dose” (J Med Chem, 2023).

Data set [1] in a line: Drug uptake in blood stream form of Trypanosoma brucei at 10 ug/ml incubated for 6 hrs in presence of bafilomycin Al by fluorescence microscopy. Format: ADME, tissue-based. To be noted: dose 10 µg/ml. The gist of the method:
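Bloodstream-form T. brucei incubated 6 h with compound 10 μg mL⁻¹ with or without 8 nM BafA1, then imaged by fluorescence microscopy.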

Data set [2] is described as follows: Drug localization in nucleus of Trypanosoma brucei bloodstream form at 10 ug/ml measured for 180 mins by fluorescence microscopy. The conditions noted are these: 3 h, dose 10 µg/ml. The data set is classed as ADME, subcellular. The gist of the method: (§1)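 Bloodstream-form T. brucei incubated with compound 10 μg mL⁻¹ for 60 or 180 min or 24 h; fixed in 4% PFA, mounted with DAPI, imaged by fluorescence microscopy (ex 550/em 585 nm).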

Data set [3] has as its system Trypanosoma brucei brucei. Briefly: Antitrypanosomal activity against stage-1 bioluminescent Trypanosoma brucei brucei GVR35-VSL2 expressing red-shifted luciferase infected in BALB/c mouse assessed as reduction in parasite growth at 2 mg/kg, ip administered as single dose for 1 day starting from 4 days post infection by luciferase based bioluminescence assay. The data set is classed as functional, organism-based. In a few lines: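 BALB/c mice infected with 30,000 bioluminescent bloodstream-form T. brucei; dosing i.p. or oral from 4 days post-infection, single or once daily for 4 days. Monitored by in vivo imaging after i.p. d-luciferin 150 mg kg⁻¹ under isoflurane, with total body flux from dorsal plus ventral images. Cure required negativity by both in vivo and ex vivo imaging.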

The test system of data set [4] is Trypanosoma brucei. Briefly: Induction of tetracycline dependent drug resistant in Trypanosoma brucei MiTat 1.2, clone 221a assessed as outgrowth of resistant parasites at 1 to 2 ng/ml measured for 10 days. Format: functional. To be noted: dose 1-2 ng/ml, time 10.0 day.
Data set [5] is described as follows: Cytotoxicity against rat L6 cells assessed as cell growth inhibition incubated for 6 days by resazurin dye based assay. Format: toxicity. In a few lines: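 Rat L6 myoblasts seeded at 1×10⁴ mL⁻¹ in RPMI-1640 with a range of compound concentrations, 6 days at 37 °C; resazurin added, 6 h further, fluorescence ex 545/em 590 nm.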
(Resazurin is reduced to fluorescent resorufin, in cell work by metabolically active cells.)

Data set [6] deals with Trypanosoma brucei. Briefly: Antitrypanosomal activity against blood stream form of Trypanosoma brucei 221a variant assessed as parasite growth inhibition measured after 48 hrs by resazurin dye based fluorescence analysis. The data set is classed as functional, organism-based. The gist of the method:
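Bloodstream-form T. b. brucei 221a (MiTat1.2a) in modified Iscove's medium at 37 °C, started at 2.5×10^4 mL^-1 with a concentration range. After 48 h, resazurin was added for a further 16 h. Fluorescence read at ex 545/em 590 nm. EC50 and EC90 taken from three independent replicates.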

Data set [7] deals with Trypanosoma brucei. The experiment in a line: Resistant development in Trypanosoma brucei harboring aqp null mutants assessed as fold reduction in sensitivity incubated for 48 hrs by resazurin dye based analysis relative to control. Format: functional. The gist of the method: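 Tbaqp null mutant bloodstream lines tested in the 48 h resazurin microtiter assay: 2.5×10^4 parasites mL^-1 at 37 °C, then 16 h with resazurin and fluorescence read-out. EC50 found for each line in triplicate.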

Data set [8] in a line: Toxicity in BALB/c mouse infected with bioluminescent Trypanosoma brucei brucei GVR35-VSL2 expressing red-shifted luciferase assessed as shaking in animal at 0.25 to 20 mg/kg, ip administered once daily for 4 days. Format: organism-based. The conditions noted are these: in vivo, 96 h, dose 0.25-20 mg/kg, time 4 day. The gist of the method: (§2)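 Infected BALB/c mice (bioluminescent T. brucei, 30,000 parasites) dosed i.p. or orally once daily for 4 days starting day 4 post-infection; observed for piloerection, hunching, shaking, lack of activity and body weight change.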

Data set [9] has as its system Trypanosoma brucei. The experiment in a line: Antitrypanosomal activity against blood stream form of Trypanosoma brucei 221a variant assessed as lethality at >=1.2 nM incubated for 3 days followed by replacement with fresh medium without compound and measured for 12 days by resazurin dye based fluorescence analysis relative to control. The data set is classed as functional. The conditions noted are these: time 3 day. The gist of the method: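 Bloodstream-form T. brucei seeded in flasks at 10^5 mL^-1 with a range of compound concentrations. Every 24 h parasites were sub-cultured back to 10^5 mL^-1 in continued compound presence, through day 10. Growth reported as cumulative parasite number. In a washout arm, parasites were exposed for 3 days, moved to compound-free medium and followed for 12 days.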

Data set [10] is described as follows: Drug localization in endosome of Trypanosoma brucei bloodstream form at 10 ug/ml measured after 6 hrs in presence of bafilomycin Al by TbCatL antibody based immunofluorescence microscopy. The data set is classed as ADME, subcellular. The conditions noted are these: dose 10 µg/ml. In a few lines: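 Parasites exposed to compound 10 μg mL⁻¹ for 6 h, with or without BafA1 8 nM; fixed 4% PFA, permeabilized 0.1% Triton X-100, blocked 1% BSA, rabbit anti-TbCatL 1:200 overnight at 4 °C, then Alexa 488 anti-rabbit 2 μg mL⁻¹ 1 h at 37 °C; fluorescence microscopy.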

A short description of data set [11]: Toxicity in BALB/c mouse infected with bioluminescent Trypanosoma brucei brucei GVR35-VSL2 expressing red-shifted luciferase assessed as piloerection in animal at 20 mg/kg, po administered once daily for 4 days. The data set is classed as organism-based. To be noted: in vivo, 96 h, time 4 day. In a few lines:
as §2

The nature of data set [12]: Drug localization in kinetoplast of Trypanosoma brucei bloodstream form at 10 ug/ml measured for 180 mins by fluorescence microscopy. To be noted: 3 h, dose 10 µg/ml. Format: ADME, subcellular. The gist of the method: as §1
The next data set has as its system Plasmodium falciparum. Briefly: Antiplasmodial activity against Plasmodium falciparum 3D7 infected in human erythrocytes assessed as inhibition of asexual parasite development measured after 96 hrs by fluorescence based assay. Format: functional, organism-based. To be noted: 3D7, Erythrocyte. In a few lines: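 3D7 asexual parasites in human erythrocytes (RPMI 1640, 0.5% Albumax II, 50 μM hypoxanthine, 2 mM L-glutamine, 5% CO2), 2% parasitemia/1% hematocrit; compound in DMSO dilutions, 96 h at 37 °C. Freeze-thaw, SYBR green lysis buffer, 1 h, fluorescence ex 485/em 535 nm. Normalized to DMSO and 1 μM dihydroartemisinin; EC50 from triplicate independent dose-response curves.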

Data set [13] can be described thus: Apparent permeability across basolateral to apical side in MDCK-MDR1 cells at 10 uM measured for 60 mins by LC-MS/MS analysis. The conditions noted are these: dog, mdck-mdr1, 1 h, 10 µM. Format: ADME, cell-based, Canis lupus familiaris. In a few lines: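 MDCKII-hMDR1 monolayers on inserts, compound 10 μM (1% DMSO) in duplicate, 60 min at 37 °C, bidirectional, with and without elacridar 2 μM. Amprenavir as P-gp control, Lucifer yellow for monolayer integrity; compound quantified by LC–MS/MS.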

Data set [14] can be described thus: Selectivity index, ratio of EC50 for cytotoxicity against rat L6 cells to EC50 for antitrypanosomal activity against bloodstream form of Trypanosoma brucei brucei 221a variant. The data set is classed as toxicity, cell-based. To be noted: read-out: Ratio EC50. In a few lines:
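L6 rat myoblasts seeded at 1×10^4 mL^-1 in RPMI-1640 with a compound concentration range for 6 days at 37 °C. Resazurin added for 6 h, then fluorescence read.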

Data set [15] is described as follows: Toxicity in BALB/c mouse infected with bioluminescent Trypanosoma brucei brucei GVR35-VSL2 expressing red-shifted luciferase assessed as piloerection in animal at 0.25 to 20 mg/kg, ip administered once daily for 4 days. Format: organism-based. To be noted: in vivo, 96 h, dose 0.25-20 mg/kg, time 4 day. In a few lines:
as §2

Data set [16] can be described thus: Toxicity in BALB/c mouse infected with bioluminescent Trypanosoma brucei brucei GVR35-VSL2 expressing red-shifted luciferase assessed as shaking in animal at 20 mg/kg, po administered once daily for 4 days. Format: organism-based. The conditions noted are these: in vivo, 96 h, time 4 day. The gist of the method:
as §2

Data set [17] is described as follows: Toxicity in BALB/c mouse infected with bioluminescent Trypanosoma brucei brucei GVR35-VSL2 expressing red-shifted luciferase assessed as lack of activity in animal at 20 mg/kg, po administered once daily for 4 days. The data set is classed as organism-based. The conditions noted are these: in vivo, 96 h, time 4 day. In a few lines: as §2
The nature of data set [18]: Toxicity in BALB/c mouse infected with bioluminescent Trypanosoma brucei brucei GVR35-VSL2 expressing red-shifted luciferase assessed as hunching in animal at 0.25 to 20 mg/kg, ip administered once daily for 4 days. Format: organism-based. To be noted: in vivo, 96 h, dose 0.25-20 mg/kg, time 4 day. The gist of the method: as §2

Activity calls are given as the source filed them. No cut-off for these calls is given here.

Regarding `CS(=O)(=O)O.CS(=O)(=O)O.N=C(N)c1ccc2nc(C3CCC(c4nc5ccc(C(=N)N)cc5s4)CC3)sc2c1` (stereo not given), the Drug uptake result in [1], in data set [2], in data set [10] and in [12] was “Not Active” in each case. Besides, the outcome (in [3]; in the data set with Trypanosoma brucei [4]) was inactive. For the same compound, the EC50 at 6 days in [5] turned out to be 13400 nM. Moreover, the results for the EC50 in the data set with Trypanosoma brucei [6] (48 h) and in the data set with Plasmodium falciparum were 1 nM and 25.3 nM, respectively. Moreover, the EC90 with Trypanosoma brucei [6] (time 48 hrs) was 1 nM. For the same compound, the “fold change (FC)” value in the data set with Trypanosoma brucei [7] is given as 1.3. The Activity entry is recorded as “Non-Toxic” in data set [8]; 100% in the data set with Trypanosoma brucei [9]; “Non-Toxic” in data set [11]; “Non-Toxic” in [15]; “Non-Toxic” in data set [16]; “Non-Toxic” in data set [17]. In addition, in [18], the Activity entry is “Non-Toxic”. Further, in data set [13], the Papp is 0.4 10^-6 cm/s. For the same compound, the selectivity ratio in data set [14] was determined as 26300.

As usually defined, the EC50 is the concentration at which the effect is half-maximal. One may read the EC90 as the concentration needed for an effect of 90%.
